H69AR inhibit = growth inhibitors of human H69AR lung tumor cells; AID 598; 6% of 85,000 active; H69AR lung tumor viability, ATP luminescence, 72 h; stronger effect = lower value; viability, % at 10 µM;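 active means viability at or below 40%; inactive means viability above 40%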;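 further: multidrug resistant small cell line overexpressing MRP-1 efflux transporter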
HUVEC inhibit = blocks proliferation of human endothelial cells; HUVEC proliferation, CellTiter-Glo luminescence, 72 h; stronger effect = lower value; viability, % at 10 µM (by protocol); 1.1% of 86,000 active; AID 648;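 active means viability at or below 30%; inactive means viability above 30%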
Lung fibro prol = blocks proliferation of human lung fibroblasts; LL 47 human lung fibroblast viability, ATP luminescence; stronger effect = lower value; viability, % at 10 µM; 1.1% of 85,000 active; AID 719;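 active means viability at or below 50% in the single dose screen; inactive means viability above 50%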;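 further: compound exposure lasted 72 h before the ATP readout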
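Benchmarks: Cell-only wells, no compound | Test system: LL 47 human lung fibroblasts, passage 12 or lower | Input: 1,150 cells/well | Measured by: CellTiter-Glo luminescence measuring cellular ATP | Medium: IMEM, 15% FBS supplement | Schedule: Overnight attachment after seeding, then 72 h compound exposure at 37 °C | Doses: Compound addition at 0.1% DMSO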
bCat KO growth = beta-catenin-lacking colon tumor cell growth suppression | HCT116 beta-catenin knockout viability, CellTiter-Glo, 60 h; stronger effect = lower value | viability, % at 10 µM | 1.5% of 140,000 active;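 active means viability at or under a set limit, the compound median less 4 SD, cut at about 6% in these data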
PTEN del growth = suppresses growth of cells with PTEN deletion; viability, % at 10 µM; HCT116 PTEN-null viability, CellTiter-Glo, 60 h; stronger effect = lower value; 1.2% of 140,000 active;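 active means viability at or below a set limit, 4 SD under the median of all tested compounds, cut at about 3.7% in these data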;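 further: PTEN knockout HCT116 line with beta catenin targeted HCT116 as companion control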
Phagocyt inh = inhibitors of macrophage phagocytosis; J774A.1 macrophage IgG-bead phagocytosis, imaging; inhibition, % at 5 µM; 0.07% of 110,000 active;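 active means inhibition above the mean of the plate negative controls plus 5 SD, cut at about 13% in these data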;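 further: phagocytic index as fraction of beads internalized from green versus red external bead signal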
Numbers stand for hits; - = inactive; . = no result shown. The entries come from a sample that favours hits as a whole.

SMILES	H69AR inhibit	HUVEC inhibit	Lung fibro prol	bCat KO growth	PTEN del growth	Phagocyt inh
Cc1cc(C)cc(Cn2ncc(Cl)c(Cl)c2=O)c1	.	.	.	1.9	1.6	-
CC(=O)c1sc2nc(=O)c(C)nn2c1C	-	-	-	-	-	-
C/C(CC(=O)Nc1ccc(Cl)c(C(F)(F)F)c1)=N\NC(=O)c1ccccc1O	.	.	.	-	-	-
COc1ccc(C(C(=O)NC2CCCC2)N(C(=O)c2snc(-c3ccc(F)cc3)c2N)c2ccc(F)cc2)cc1 (centres undefined)	.	.	.	5.5	-	-
CC(=O)n1nc(-c2ccccc2)nc1NCc1ccc(F)cc1	-	-	-	-	-	-
COc1ccc2[nH]c(=O)c(CN(CCc3ccccc3)Cc3nnnn3CC3CCCO3)cc2c1 (centres undefined)	27.4	-	-	-	-	-
CC(=O)NC1(c2ccc(F)cc2)CCN(C(=O)Nc2ccc(F)cc2F)CC1	-	-	-	-	-	.
O=C(CC1N=C2c3ccccc3N=C(SCc3ccc(F)cc3)N2C1=O)NCc1ccco1 (centres undefined)	37.9	-	-	-	-	-
c1ccc2[nH]c(CSc3ncnc4c3oc3ccccc34)nc2c1	-	-	-	-	-	.
COc1ccc2[nH]c(=O)c(CN(Cc3cccs3)Cc3nnnn3Cc3ccccc3)cc2c1	32.8	-	-	-	-	-
CCCc1ccc(Oc2c(-c3ccc(O)c(C)c3O)n[nH]c2C)cc1	21	24	-	-	-	-
CC(C)N1CCC2(CC1)N=C(c1ccc3c(c1)OCO3)CC(c1cc(Cl)ccc1O)N2 (centres undefined)	1.5	30	5.9	2.5	2.9	-
CCn1c(=O)c(C(=O)Nc2ccsc2C(=O)OC)c(O)c2ccccc21	.	.	.	4.7	-	-
Cc1onc(-c2c(F)cccc2Cl)c1C(=O)Nc1ccc(S(=O)(=O)Nc2ncccn2)cc1	-	-	-	-	-	-
CCOC(=O)c1c(C)[nH]c(C2=NNC(=Nc3cccc(Cl)c3)SC2)c1C	.	.	.	2.8	2.1	-
COc1cccc(C(=O)/C=C/c2ccc(N3CCCCC3)c([N+](=O)[O-])c2)c1	.	.	.	3.1	2.9	-
O=[N+]([O-])c1ccc(N/N=C2/CCCCC2c2ccccn2)cc1 (centres undefined)	.	.	.	-	-	-
CCn1c(SCc2c(Cl)cccc2Cl)nnc1-c1nn(-c2ccccc2)ccc1=O	.	.	.	-	-	.
N#Cc1c(-c2ccc(C(F)(F)F)cc2)cc(-c2ccccc2)[nH]c1=S	.	.	.	-	-	-
Cc1ccc(CSC2=Nc3ccccc3C3=NC(CC(=O)NCc4ccco4)C(=O)N23)cc1 (centres undefined)	29.1	-	-	-	-	-
O=C(Nc1ccccc1NC(=O)c1c(F)c(F)c(F)c(F)c1F)c1c(F)c(F)c(F)c(F)c1F	-	-	-	2.4	2.6	-
O=C(Nc1cccc2c1[nH]c1ccccc12)C(F)(F)F	11	-	-	-	-	.
Clc1ccc(Cn2ncc3c(NCc4ccco4)ncnc32)c(Cl)c1	26	-	.	-	-	-
Cc1ccccc1N1CCN(c2ncnc3c2cnn3Cc2ccc(Cl)cc2)CC1	-	-	-	-	-	-
Cc1ccccc1NCC(=O)N/N=C/C(Br)=C/c1ccccc1	11	-	-	-	-	.
SMILES	H69AR inhibit	HUVEC inhibit	Lung fibro prol	bCat KO growth	PTEN del growth	Phagocyt inh
COc1ccc(C(=O)NCc2nnc(SCC(=O)N3CCc4ccccc43)n2CCc2ccccc2)cc1	.	.	.	-	-	-
O=C(N/N=C/C(Br)=C\c1ccccc1)c1n[nH]c2c1CCC2	5.3	22	-	3.9	2.2	-
CCc1ccccc1NC(=O)Cn1nc(C(F)(F)F)cc1C1CC1	.	.	.	-	-	-
COc1ccccc1OCC(=O)NNC(=O)C(=O)N1CCCC1	.	.	.	-	-	-
CCOc1ccc(OCC)c(Nc2cc(C)nc3nc(C)nn23)c1	32	-	-	-	-	.
CCOC(=O)c1c2ccc(OCC(=O)N/N=C/c3ccccc3C(F)(F)F)cc2n2ccccc12	.	.	.	1.5	1.9	-
Cc1ccc2c(c1)c(CC(=O)Nc1ccc(F)cc1)c(C(=O)O)n2C	-	-	-	-	-	-
CCOc1cc(/C=C2\CCC/C(=C\c3cc(Cl)c(O)c(OCC)c3)C2=O)cc(Cl)c1O	.	.	.	2.0	1.7	.
C#CCSc1nccc(-c2nn(-c3ccc(C)cc3)ccc2=O)n1	17	-	-	-	-	-
O=C(CSc1nc2cc([N+](=O)[O-])ccc2n1-c1ccc(F)cc1)NC1CCS(=O)(=O)C1 (centres undefined)	.	.	.	-	-	-
COc1cccc(-c2nc(-c3ccc(NC(=O)Cc4ccccc4OC)cc3)no2)c1	-	-	-	-	-	-
COCCN(C(=O)c1csnn1)C(C(=O)NC(C)(C)C)c1cccc(OC)c1 (centres undefined)	-	-	-	-	-	-
O=C(CN1CCC(O)(c2ccc3c(c2)OCO3)CC1)OC1CCCCC1	-	-	-	-	-	-
Cc1ccc(-c2nnn(CC(=O)N(CC(=O)NCC3CCCO3)c3ccc(F)c(Cl)c3)n2)o1 (centres undefined)	-	-	-	-	-	-
CCN(CC)c1ccc2c(Cl)c(Br)c(=O)oc2c1	12	-	34	-	-	.
CCCCOc1ccccc1C1CC(=O)NC2=C1C(=O)CCC2 (centres undefined)	27.8	-	47.5	-	-	.
CC/C(O)=C(/C#N)c1nnc2n1CCCCC2	-	-	-	-	-	.
CCc1cc[n+](-c2nc3ccccc3nc2[N-]S(=O)(=O)c2ccc(Br)s2)cc1	.	.	.	-	-	-
C#CCONC(=O)c1cc(OCC(F)(F)F)ccc1OCC(F)(F)F	.	.	.	-	-	.
Cc1ccc(C(=O)C[n+]2ccc(-c3nnc4n3CCC4)cc2)cc1	.	.	.	-	-	-
CN1C(=O)C(O)(CC(=O)c2ccccn2)c2cc(Br)ccc21 (centres undefined)	29	-	-	-	-	-
Cc1cc(N2CCN(c3ccccc3)CC2)nc(-n2nc(C)cc2C)n1	9.3	-	-	-	-	-
CN(C)S(=O)(=O)c1ccc(Cl)c(NC(=O)COC(=O)C2CSC3(C)CCC(=O)N23)c1 (centres undefined)	.	.	.	-	-	-
CCOCC(=O)Nc1ccc(S(=O)(=O)NCCc2ccccc2)cc1	15.0	-	-	-	-	-
Cc1ccc(/C=C/C(=O)c2ccccc2)cc1	-	-	49	0.9	0.4	-
SMILES	H69AR inhibit	HUVEC inhibit	Lung fibro prol	bCat KO growth	PTEN del growth	Phagocyt inh
O=C(COc1ncnc2ccccc12)Nc1cccc(S(=O)(=O)N2CCOCC2)c1	.	.	.	-	-	-
COC(=O)/C(=C\Nc1ccc(Cl)cc1Cl)NC(=O)c1ccccc1	-	-	-	-	-	-
Clc1cccc(-c2ccc(/C=N/n3cnnc3)o2)c1Cl	-	9.8	-	-	-	.
O=C(c1ccc(Cl)c(F)c1F)N1CCCC1	-	-	-	-	-	.
CC1CCCc2sc3nc(N4CCN(CCO)CC4)n4ncnc4c3c21 (centres undefined)	15	-	-	-	-	-
COc1ccc2cc(CN(CC3COCCO3)S(=O)(=O)c3ccc(Cl)cc3)c(=O)[nH]c2c1 (centres undefined)	13	-	-	-	-	-

Assay outcomes: PubChem, several laboratories
